Activity calls are given as the source filed them.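 How the source made its calls: active means a full or partial loss of lipid-probe fluorescence in the fish gall bladder, intestine or both, judged by eye; inactive means no fluorescence loss, or compound toxic to the fish.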
Test: inhibitors of larval lipid processing in zebrafish, primary screen, whole organism, PED6 fluorescence, gall bladder and intestine (AID 686);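 further: larvae 5 to 7 days old with five fish per well; signal comes from phospholipase A2 cleavage of quenched PED6 carried via bile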
Settings: Zebrafish larvae PED6 lipid processing, fluorescence scoring; screened at 20 µM (by protocol)
How it was run: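 Incubation: overnight exposure of larvae to compound plus PED6 / Test system: live zebrafish larvae aged 5-7 days, whole organism / Amount: 5 larvae per well / Read-out basis: visual per-well fluorescence inhibition score / Signal: visual fluorescence microscopy scoring of gall bladder, gut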

| Compound | outcome |
| --- | --- |
| CCOC(=O)N1CCN(C(=O)CN(Cc2ccccc2)S(=O)(=O)c2ccc(OC)c(C)c2)CC1 | inactive |
| COC(=O)c1ccc(COC(=O)c2c(C)nn(Cc3ccccc3Cl)c2Cl)o1 | inactive |
| O=C(Nc1cccnc1)c1cc2c(ccc3ccccc32)o1 | inactive |
| Clc1ccc(OCc2nnc(SCCN3CCCCC3)n2Cc2ccco2)cc1 | active; no signal in gallbladder and intestine |
| O=C(/C=C/N1CCOCC1)c1ccc(-c2ccccc2)cc1 | inactive |
| COc1cccc(N2C(=O)N(c3ccccc3Cl)C3CS(=O)(=O)CC32)c1 (stereo not given) | inactive |
| O=C(NCc1cccs1)c1cc2c(s1)CS(=O)(=O)C2 | inactive |
| CC(C)CC(c1nnnn1C(C)(C)C)N1CCN(C2CCCC2)CC1 (stereo not given) | inactive |
| Cc1cc(C(=O)COC(=O)CCc2nc3ccccc3s2)c(C)n1C | inactive |
| Cc1cc(C)n2nc(SCC(=O)N(C)Cc3ccccc3)nc2n1 | inactive |
| CCCCCCC(c1c(C)n(C)n(-c2ccccc2)c1=O)c1c(C)n(C)n(-c2ccccc2)c1=O | inactive |
| c1ccc2c(-c3nc(-c4ccncc4)no3)cccc2c1 | inactive |
| CNC(=O)c1ccc2nc(NC(C)=O)sc2c1 | inactive |
| O=C(c1ccccc1)c1ccc(N2CCNCC2)cc1 | inactive |
| N#Cc1c(-c2ccc3c(c2)OCO3)csc1N | inactive |
| Cc1ccc(Cn2c(SCC(N)=O)nc3c2c(=O)n(C)c(=O)n3C)cc1 | inactive |
| C#CCOC(=O)C1C2C=CC(C2)C1C(=O)O (stereo not given) | inactive |
| Cc1nc2ncnn2c(N2CCC(C(=O)NCC3CCCO3)CC2)c1Cc1ccccc1 (stereo not given) | inactive |
| CCC(=O)Nc1nn(C)c2nc3c(C)cccc3cc12 | inactive |
| Cc1cc(NC(=O)C(C)(C)C)no1 | inactive |

| Compound | outcome |
| --- | --- |
| CCN(CC(=O)Nc1ccc2c(c1)CCC2)Cc1nc2ccccc2c(=O)[nH]1 | inactive |
| Cc1ccc(S(=O)(=O)NCC(=O)OCC(=O)Nc2ncc(Cl)cc2Cl)cc1 | inactive |
| O=C(CN1C(=O)c2ccccc2C1=O)Nc1ccc(S(=O)(=O)NCC2CCCO2)cc1 (stereo not given) | inactive |
| Cc1cc(C)nc(SCc2nnc(SCC(=O)Nc3ncc(C)s3)n2Cc2ccco2)n1 | inactive |
| COc1ccc(C(C)NC(=O)c2ccoc2C)cc1OC (stereo not given) | inactive |
| Cc1nc(C)n(C(C)CC(=O)O)n1 (stereo not given) | inactive |
| Cc1cccc(N(CC(=O)N2CCCC2)S(=O)(=O)c2ccccc2)c1C | inactive |
| CCC1(C)Cc2c(sc3nc(SCC(=O)O)[nH]c(=O)c23)CO1 (stereo not given) | inactive |
| Cc1cc(NC(=O)CSc2nc(C3CC3)nc3sc4c(c23)CCC(C)C4)no1 (stereo not given) | inactive |
| CCN(CC)C(c1ccc(C)cc1)c1nnnn1C1CCCCC1 (stereo not given) | inactive |
| COc1ccc(NC(=O)CSc2nc(C)cc(C(F)(F)F)n2)cc1 | inactive |
| CC1CN(C(=O)CSc2ncnc3sccc23)CC(C)O1 (stereo not given) | inactive |
| CC1CCCC(C)N1CCNC(=O)C1CCN(S(=O)(=O)N2CCCCC2)CC1 (stereo not given) | inactive |
| COc1ccc(C(=O)Nc2ccc(Cl)c(Cl)c2)c(OC)n1 | inactive |
| CC(C)(C)c1ccc(C(=O)N2CCC(C(=O)NCc3ccncc3)CC2)cc1 | inactive |
| CCc1nnc(NC(=O)CSc2nc(-c3ccc(OC)cc3)ns2)s1 | inactive |
| COC(=O)c1ccc(NC(=O)C2C3CCC(C3)C2C(=O)O)cc1 (stereo not given) | inactive |
| c1ccc(-c2nc3cnccn3c2Nc2ccc3c(c2)OCCO3)cc1 | inactive |
| CCOCC(O)CS(=O)Cc1ccccc1 (stereo not given) | inactive |
| Cc1ccc(OCC(O)Cn2c(NCCc3ccccc3)nc3c2c(=O)[nH]c(=O)n3C)cc1 (stereo not given) | inactive |

— PubChem BioAssay
